Assay results gathered from unrelated publications.
Observed: metabolic stability

Structure (SMILES) | test system | setting | quantity | value
Cc1ccc(Cn2cc(C(=O)NN)c(=O)c3cc(Oc4ccccc4)ccc32)cc1 | male CD-1 mouse, liver microsomes | 1 µM | microsomal CLint | < 11.6 µL/min/mg
CC1(CN)CCN(c2cnc3c(Sc4ccncc4Cl)n[nH]c3n2)CC1 | mouse, liver microsomes |  | scaled CLint | 8.71 mL/min/kg
CCN(CCN)c1ccc(Nc2cc(NC3CC3)n3ncc(C#N)c3n2)cc1-n1cnnc1 | male CD-1 mouse, hepatocytes | 1 µM, serum-free | scaled CLint | < 32 mL/min/kg
CC(C)Oc1ccc(S(=O)(=O)c2ccc(Oc3cc(OCC(N)=O)c(C(=O)C(Cl)Cl)cc3[N+](=O)[O-])cc2)cc1 | mouse, liver microsomes |  | microsomal CLint | 197 µL/min/mg
O=c1ccc2ccc(O)cc2o1 | mouse, liver microsomes |  | scaled CLint | 3050 mL/min/kg
O=C(O)Cc1ccccc1Nc1c(Cl)cccc1Cl | mouse, liver microsomes |  | scaled CLint | 90.3 mL/min/kg
O=c1ccc2cc(O)ccc2o1 | mouse, liver microsomes |  | microsomal CLint | 170 µL/min/mg
CCOc1ccc2ccc(=O)oc2c1 | male CD-1 mouse, hepatocytes | 1 µM | hepatocyte CLint | > 46.2 µL/min/10⁶ cells
